# Assay results gathered from unrelated publications.
# Target: Tyrosine-protein kinase Tec (TEC, Homo sapiens, UniProt P42680)
# Residues used in one study (P42680 1-631): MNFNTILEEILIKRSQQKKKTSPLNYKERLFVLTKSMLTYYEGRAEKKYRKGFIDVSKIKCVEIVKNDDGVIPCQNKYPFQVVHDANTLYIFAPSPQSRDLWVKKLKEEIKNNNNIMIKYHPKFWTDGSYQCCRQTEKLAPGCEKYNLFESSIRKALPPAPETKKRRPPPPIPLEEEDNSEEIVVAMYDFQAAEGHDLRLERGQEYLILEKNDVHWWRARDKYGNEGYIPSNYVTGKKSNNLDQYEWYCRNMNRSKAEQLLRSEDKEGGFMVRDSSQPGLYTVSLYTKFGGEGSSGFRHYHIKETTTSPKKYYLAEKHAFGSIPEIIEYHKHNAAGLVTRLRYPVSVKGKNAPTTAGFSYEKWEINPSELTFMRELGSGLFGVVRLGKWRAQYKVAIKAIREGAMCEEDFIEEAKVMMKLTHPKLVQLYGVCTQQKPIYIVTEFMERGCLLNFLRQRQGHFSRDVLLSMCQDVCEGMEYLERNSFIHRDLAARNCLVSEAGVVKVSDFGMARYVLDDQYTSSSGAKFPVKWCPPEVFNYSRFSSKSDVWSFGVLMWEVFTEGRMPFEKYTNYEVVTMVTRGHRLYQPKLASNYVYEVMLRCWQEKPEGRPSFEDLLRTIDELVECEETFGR
Structure (SMILES),effect on,technique,concentration,remaining binding [%]
Cc1cnn2ncc(-c3ccnc(N(C)C)n3)c2c1,binding,,1 µM,100
Nc1ncc2c(n1)-c1c([nH]c3ccc(C#CC4CC4)cc13)CCCC2,binding,competition with immobilised ligand,1 µM,100
COc1cnc(Nc2cccc(S(N)(=O)=O)c2)nc1N1CCN(c2ccccc2)CC1,binding,competition with immobilised ligand,1 µM,85
CCCCN(CCCC)C(=O)CN1C[C@@H](c2cc(OC)c3c(c2)OCO3)[C@H](C(=O)O)[C@H]1CC(C)(C)CCC,cell-free assay,competition with immobilised ligand,1 µM,100
CC1CCCN1c1nccc(-c2cnn3ncccc23)n1 (stereo not drawn),binding,,1 µM,100
O=C(Nc1c[nH]nc1C(=O)NC1CCNCC1)c1cc(F)cc(F)c1,binding,competition with immobilised ligand,1 µM,100
O=C(c1ccc(Nc2nccc(-c3cc4ccccc4s3)n2)cc1)N1CCC(N2CCCC2)CC1,binding,competition with immobilised ligand,1 µM,100
N[C@H]1CCN(c2nccc(-c3cnn4ncccc34)n2)C1,binding,,1 µM,100
O=C(c1ccc(Nc2ncc(Cl)c(-c3ccc(Cl)s3)n2)cc1)N1CCC(N2CCCC2)CC1,binding,competition with immobilised ligand,1 µM,100
FC(F)(F)Oc1cccc(-c2cnc3ccc(-c4ccncc4)nn23)c1,binding,competition with immobilised ligand,5 µM,99
COc1ccnn2ncc(-c3ccnc(N(C)C)n3)c12,binding,,1 µM,93
CN(C(=O)c1ccccc1)c1cc(N(C)c2ccc3c(c2)CCc2ccc(C(=O)NCCN4CCOCC4)cc2C3=O)ccc1F,cell-free assay,competition with immobilised ligand,1 µM,100
c1cncc(-c2cccc(Nc3nccc(NC4CCCCC4)n3)c2)c1,binding,competition with immobilised ligand,10 µM,94
COc1ccc2c(O[C@@H]3C[C@H]4C(=O)N[C@]5(C(=O)O)CC5/C=C\CCCCC[C@H](NC(=O)OC5CCCC5)C(=O)N4C3)cc(-c3csc(NC(=O)C(C)C)n3)nc2c1C (stereo partly drawn),cell-free assay,competition with immobilised ligand,1 µM,100
c1cnn2ncc(-c3ccnc(N4CCC45COC5)n3)c2c1,binding,,1 µM,99
C[C@@]1(Cc2ccc(C#N)cc2)C(=O)N(c2cc(Cl)cc(Cl)c2)c2ncc(C(=O)NC3(c4nc(C5CCC5)no4)CC3)n21,cell-free assay,competition with immobilised ligand,1 µM,92
CN(CCCC(F)(F)F)c1nccc(-c2cnn3ncccc23)n1,binding,,1 µM,97
CS(=O)(=O)c1cc(C2(NC(=O)c3cncc4c3cnn4-c3ccc(F)cc3)CC2)ccn1,cell-free assay,competition with immobilised ligand,1 µM,99
O=C(NCCCN1CCOCC1)c1ccc(Nc2nccc(-c3cc4ccccc4s3)n2)cc1,binding,competition with immobilised ligand,1 µM,100
C=CC(=O)N1CCC(C(=O)NCC(=O)N2CCN(c3nc(-c4cnc(N)nc4C(F)F)nc(N4CCOCC4)n3)CC2)CC1,binding,competition with immobilised ligand,1 µM,99
CSc1cccnc1N1CCN(Cc2nc3ccccc3[nH]2)CC1,binding,competition with immobilised ligand,1 µM,90
